Measured values pooled from the literature.
Each line is one published result; the experiments were not run side by side.

| system | conditions | concentration | Structure (SMILES) |
| --- | --- | --- | --- |
| female BALB/c mouse, plasma | intraperitoneal, 50 mg/kg, 1 h | 2860 ng/mL | CC(C)c1cc(C(=O)NCCN)c2cnn(C(C)C)c2n1 |
| male CD-1 mouse, plasma | oral, 10 mg/kg, 40.2 min | 85.3 ng/mL | NCc1cc2c(cc1F)C(=O)N(C1CCC(=O)NC1=O)C2 (stereo not drawn) |
| male Swiss mouse, plasma | oral, 100 mg/kg, 24 h | 130 ng/mL | CC1(C)NC(=O)N(c2ccc(F)c(S(C)(=O)=O)c2)C1=O |
| male BALB/c mouse, brain | intravenous, 1 mg/kg, 72 h | 2.9 ng/g | Cc1nc2ccc(OCc3ccc(C(F)(F)F)cc3)cc2[nH]1 |
| female BALB/c mouse, plasma | intraperitoneal, 50 mg/kg, 4 h | 1230 ng/mL | CC(C)n1ncc2c(C(=O)NCC3(C)CNC3)cc(C3CC3)nc21 |
| male CD-1 mouse, plasma | intravenous, 1 mg/kg, 15 min | 136 ng/mL | O=C1CCC(N2Cc3cc(C4CCN(Cc5ccccc5)CC4)ccc3C2=O)C(=O)N1 (stereo not drawn) |
| BALB/c mouse, plasma | oral, 10 mg/kg, 30 min | 1150 ng/mL | CC(C)(C)S(=O)(=O)c1cc2c(Nc3ccc4scnc4c3)ncnc2cc1OCCOP(=O)(O)O |
| male Swiss mouse, plasma | oral, 100 mg/kg, 24 h | 12500 ng/mL | CC1(C)NC(=O)N(c2ccc(F)c(Br)c2)C1=O |
| mouse, brain | subcutaneous, 10 mg/kg, 30 min, single dose | 3.7 µM | Cc1ccc2c(c1)C(=O)[C@]1(O)CCN(c3ccc4nc(C)ccc4c3)C1=N2 |
